Source: ChEMBL document CHEMBL1141228, “Conformationally constrained CCK4 analogues incorporating IBTM and BTD beta-turn mimetics” (J Med Chem, 2005)

How the values were obtained:
[1] = biological target: T1, Cholecystokinin receptor type A (Rattus norvegicus, UniProt P30551); experiment: Displacement of [3H]propionylCCK8 from rat pancreatic CCK1
T1 sequence (P30551 whole entry): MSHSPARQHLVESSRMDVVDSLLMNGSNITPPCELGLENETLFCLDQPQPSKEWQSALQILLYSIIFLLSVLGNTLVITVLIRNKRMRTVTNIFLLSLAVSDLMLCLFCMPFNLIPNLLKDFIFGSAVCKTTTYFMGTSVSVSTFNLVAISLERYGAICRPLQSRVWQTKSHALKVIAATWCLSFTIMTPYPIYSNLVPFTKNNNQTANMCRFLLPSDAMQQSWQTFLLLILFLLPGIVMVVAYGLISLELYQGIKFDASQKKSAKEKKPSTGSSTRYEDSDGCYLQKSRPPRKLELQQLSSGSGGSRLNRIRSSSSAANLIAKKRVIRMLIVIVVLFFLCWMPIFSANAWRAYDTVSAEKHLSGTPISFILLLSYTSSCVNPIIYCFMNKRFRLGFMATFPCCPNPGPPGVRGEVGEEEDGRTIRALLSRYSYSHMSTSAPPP
Method in brief: (§1)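 Binding run on rat tissue homogenates: pancreas for CCK1, cerebral cortex for CCK2. Seven concentrations of test compound, each in duplicate. Values are means or mean ± SEM of at least three experiments.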

[2] = biological target: T2, Gastrin/cholecystokinin type B receptor (Rattus norvegicus, UniProt P30553); experiment: Displacement of [3H]propionylCCK8 from rat cerebral cortex CCK2; assay type: tissue-based; method in brief: as §1
T2 sequence (P30553 whole entry): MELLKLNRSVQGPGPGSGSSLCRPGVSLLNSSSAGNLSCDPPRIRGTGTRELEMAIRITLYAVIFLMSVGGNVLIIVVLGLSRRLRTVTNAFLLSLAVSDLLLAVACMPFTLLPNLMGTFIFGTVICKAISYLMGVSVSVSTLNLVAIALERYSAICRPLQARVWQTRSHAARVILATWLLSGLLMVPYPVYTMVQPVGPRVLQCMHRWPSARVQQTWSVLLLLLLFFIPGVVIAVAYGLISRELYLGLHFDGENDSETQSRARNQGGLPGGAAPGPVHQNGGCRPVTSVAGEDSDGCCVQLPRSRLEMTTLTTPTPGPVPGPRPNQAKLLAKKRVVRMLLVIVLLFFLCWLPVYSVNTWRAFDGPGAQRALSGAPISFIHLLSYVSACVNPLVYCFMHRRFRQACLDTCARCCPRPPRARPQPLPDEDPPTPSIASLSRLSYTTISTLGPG

[3] = biological target: T3, Cholecystokinin receptor (Rattus norvegicus, UniProt P30551+P30553); experiment: Antagonizing activity of CCK8 induced amylase secretion from rat pancreatic acini
T3 sequence (P30551 whole entry): T1 sequence (P30551 whole entry)
T3 sequence (P30553 whole entry): T2 sequence (P30553 whole entry)
Method in brief: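 Rat pancreas digested with collagenase (70 U/mL) in three 10-min incubations at 37 °C under O2 to give dispersed acini. Acini incubated 30 min at 37 °C under pure O2 with agitation, 0.1 nM CCK8 as stimulus, test compound at increasing concentrations. Amylase measured by kit; release expressed as percent of acinar amylase; percent inhibition computed against vehicle control; IC50 derived.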

SMILES	IC50 [1]	IC50 [2]	IC50 [3]
COC(=O)[C@@H](Cc1ccccc1)NC(=O)[C@@H]1Cc2c([nH]c3ccccc23)[C@H]2C[C@H](NC(=O)[C@@H](Cc3c[nH]c4ccccc34)NC(=O)OC(C)(C)C)C(=O)N21	> 10 µM	> 10 µM	
CC(C)(C)OC(=O)N[C@H](Cc1c[nH]c2ccccc12)C(=O)N[C@H]1C[C@@H]2c3[nH]c4ccccc4c3C[C@@H](C(=O)N[C@@H](Cc3ccccc3)C(N)=O)N2C1=O	0.817 µM	> 10 µM	
CC(C)(C)OC(=O)N[C@@H](Cc1c[nH]c2ccccc12)C(=O)N[C@@H]1C[C@H]2c3[nH]c4ccccc4c3C[C@H](C(=O)N[C@@H](Cc3ccccc3)C(N)=O)N2C1=O	0.0549 µM	> 10 µM	0.13 µM
CC(C)(C)OC(=O)N[C@@H](Cc1c[nH]c2ccccc12)C(=O)N[C@H]1C[C@@H]2c3[nH]c4ccccc4c3C[C@@H](C(=O)N[C@@H](Cc3ccccc3)C(N)=O)N2C1=O	0.625 µM	> 10 µM	
CC(C)(C)OC(=O)N[C@H](Cc1c[nH]c2ccccc12)C(=O)N[C@@H]1C[C@H]2c3[nH]c4ccccc4c3C[C@H](C(=O)N[C@@H](Cc3ccccc3)C(N)=O)N2C1=O	0.0259 µM	> 10 µM	0.829 µM
CC(C)(C)OC(=O)N[C@H](Cc1c[nH]c2ccccc12)C(=O)N[C@@H]1C[C@H]2c3[nH]c4ccccc4c3C[C@H](C(=O)N[C@H](Cc3ccccc3)C(N)=O)N2C1=O	0.582 µM	> 10 µM	
COC(=O)[C@H](Cc1ccccc1)NC(=O)[C@@H]1Cc2c([nH]c3ccccc23)[C@H]2C[C@H](NC(=O)[C@H](Cc3c[nH]c4ccccc34)NC(=O)OC(C)(C)C)C(=O)N21	> 10 µM	> 10 µM	
CC(C)(C)OC(=O)N[C@H](Cc1c[nH]c2ccccc12)C(=O)N[C@H]1C[C@@H]2c3[nH]c4ccccc4c3C[C@@H](C(=O)N[C@H](Cc3ccccc3)C(N)=O)N2C1=O	> 1 µM	0.938 µM	
CC(C)(C)OC(=O)N[C@@H](Cc1c[nH]c2ccccc12)C(=O)N[C@@H]1C[C@H]2c3[nH]c4ccccc4c3C[C@H](C(=O)N[C@H](Cc3ccccc3)C(N)=O)N2C1=O	> 1 µM	> 10 µM	
O=C(N[C@H]1C[C@@H]2c3[nH]c4ccccc4c3C[C@@H](C(=O)N[C@@H](Cc3ccccc3)C(=O)O)N2C1=O)OCc1ccccc1		> 10 µM	
CC(C)(C)OC(=O)N[C@@H](Cc1c[nH]c2ccccc12)C(=O)N[C@H]1C[C@@H]2c3[nH]c4ccccc4c3C[C@@H](C(=O)N[C@H](Cc3ccccc3)C(N)=O)N2C1=O	> 1 µM	0.524 µM	
CC(C)(C)OC(=O)N[C@@H](Cc1c[nH]c2ccccc12)C(=O)N[C@H]1CC[C@@H]2SC[C@@H](C(=O)N[C@@H](Cc3ccccc3)C(N)=O)N2C1=O	> 1 µM	> 10 µM	
CSCC[C@H](NC(=O)[C@H](Cc1c[nH]c2ccccc12)NC(=O)OC(C)(C)C)C(=O)N[C@@H](CC(=O)O)C(=O)N[C@@H](Cc1ccccc1)C(N)=O	1.8 µM		
CC(C)(C)OC(=O)N[C@H](Cc1c[nH]c2ccccc12)C(=O)N[C@H]1CC[C@@H]2SC[C@@H](C(=O)N[C@@H](Cc3ccccc3)C(N)=O)N2C1=O	> 1 µM	> 10 µM	
CC(C)(C)OC(=O)N[C@H](Cc1c[nH]c2ccccc12)C(=O)N[C@H]1CC[C@@H]2SC[C@@H](C(=O)N[C@H](Cc3ccccc3)C(N)=O)N2C1=O	> 1 µM	> 10 µM	
CC(C)(C)OC(=O)N[C@@H](Cc1c[nH]c2ccccc12)C(=O)N[C@H]1CC[C@@H]2SC[C@@H](C(=O)N[C@H](Cc3ccccc3)C(N)=O)N2C1=O	> 1 µM	> 10 µM	
